Laboratory results published in ChEMBL document CHEMBL5131563, “Accelerated Identification of Cell Active KRAS Inhibitory Macrocyclic Peptides using Mixture Libraries and Automated Ligand Identification System (ALIS) Technology” (J Med Chem, 2022).
Where a SMILES comes first, the peptide text is derived from it. Bridges are numbered along the chain shown (N, C = ends). [ ]: non-standard residue; d: D form. Bip = N[C@@H](Cc1ccc(-c2ccccc2)cc1)C(=O)O; Ala(cPent) = N[C@@H](CC1CCCC1)C(=O)O; hPhe = N[C@@H](CCc1ccccc1)C(=O)O; Cha = N[C@@H](CC1CCCCC1)C(=O)O; hLeu = CC(C)CC[C@H](N)C(=O)O; Nle = CCCC[C@H](N)C(=O)O; Nva = CCC[C@H](N)C(=O)O

Columns and labels:
[1] = target: GTPase KRas (Homo sapiens, UniProt P01116, G12D); experiment: Inhibition of recombinant biotinylated KRAS G12D mutant (unknown origin) assessed as inhibition of SOS-catalyzed nucleotide exchange preincubated for 60 mins followed by addition of human SOS protein and unlabeled GTP and measured after 60 mins by TR-FRET analysis
GTPase KRas, sequence (P01116 whole entry G12D): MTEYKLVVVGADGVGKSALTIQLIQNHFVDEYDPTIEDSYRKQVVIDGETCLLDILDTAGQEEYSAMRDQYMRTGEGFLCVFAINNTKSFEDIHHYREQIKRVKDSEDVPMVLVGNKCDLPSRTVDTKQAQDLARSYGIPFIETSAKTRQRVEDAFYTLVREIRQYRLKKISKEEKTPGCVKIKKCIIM
How it was run: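 Biotinylated KRAS G12D was treated in EDTA buffer (1 h, RT), then loaded at 90 nM with 900 nM Bodipy-GDP and 15 nM Tb-streptavidin in Mg2+ buffer, HEPES pH 7.5 (6 h, RT). It was used at 1.5 nM assay solution with a 10-point, 3-fold DMSO compound series for 60 min at RT. A solution of 120 nM human SOS plus GTP was added for 60 min. The read-out was TR-FRET at 520/495 nm, normalized to DMSO and saturating-inhibitor controls, with a 4-parameter fit.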

[2] = Stability in human HeLa cell homogenate assessed as half life by LC-MS/MS analysis; type: ADME, cell-based
How it was run: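 HeLa cells suspended at 1 × 10^6 cells/mL, probe-sonicated on ice until homogeneous, stored frozen at –20 °C. Peptides incubated with homogenate (1 × 10^6 cells/mL equivalent); peptide loss over time quantified by LC-MS/MS to derive t1/2.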

Compound	IC50 [1]	half-life [2]
CC(=O)N[C@@H](CCCNC(=N)N)C(=O)N[C@@H](CCCNC(=N)N)C(=O)N[C@H]1CSSC[C@@H](C(=O)N[C@@H](CCCNC(=N)N)C(=O)N[C@@H](CCCNC(=N)N)C(N)=O)NC(=O)[C@H](C(C)C)NC(=O)[C@@H]2CCCN2C(=O)[C@H](CC(=O)O)NC(=O)[C@H](Cc2ccc(O)cc2)NC(=O)[C@H](CO)NC(=O)[C@H](CC2CCCC2)NC(=O)[C@H](CC2CCCCC2)NC(=O)[C@H](CC(C)C)NC(=O)[C@@H]2CCCN2C1=O (Ac-RRCPL[Cha][Ala(cPent)]SYDPVCRR-NH2; disulfide 3-13)	> 11100 nM	21 min
CCC[C@@H]1NC(=O)[C@H](CCc2ccccc2)NC(=O)[C@H](CC(C)C)NC(=O)[C@@H]2CCCN2C(=O)[C@@H](NC(=O)[C@H](CCCNC(=N)N)NC(=O)[C@H](CCCNC(=N)N)NC(C)=O)CSSC[C@@H](C(=O)N[C@@H](CCCNC(=N)N)C(=O)N[C@@H](CCCNC(=N)N)C(N)=O)NC(=O)[C@H](C(C)C)NC(=O)[C@@H]2CCCN2C(=O)[C@H](CC(=O)O)NC(=O)[C@H](Cc2ccc(O)cc2)NC(=O)[C@H](CO)NC1=O (Ac-RRCPL[hPhe][Nva]SYDPVCRR-NH2; disulfide 3-13)	> 11100 nM	15 min
CC(=O)N[C@@H](CCCNC(=N)N)C(=O)N[C@@H](CCCNC(=N)N)C(=O)N[C@H]1CSSC[C@@H](C(=O)N[C@@H](CCCNC(=N)N)C(=O)N[C@@H](CCCNC(=N)N)C(N)=O)NC(=O)[C@H](C(C)C)NC(=O)[C@@H]2CCCN2C(=O)[C@H](CC(=O)O)NC(=O)[C@H](Cc2ccc(O)cc2)NC(=O)[C@H](CO)NC(=O)[C@H](CCC(C)C)NC(=O)[C@H](Cc2ccc(-c3ccccc3)cc2)NC(=O)[C@H](CC(C)C)NC(=O)[C@@H]2CCCN2C1=O (Ac-RRCPL[Bip][hLeu]SYDPVCRR-NH2; disulfide 3-13)	> 11100 nM	17 min
CC[C@H](C)[C@@H]1NC(=O)[C@H](Cc2ccc(O)cc2)NC(=O)[C@H](CC(C)C)NC(=O)[C@@H]2CCCN2C(=O)[C@@H](NC(=O)[C@H](CCCNC(=N)N)NC(=O)[C@H](CCCNC(=N)N)NC(C)=O)CSSC[C@@H](C(=O)N[C@@H](CCCNC(=N)N)C(=O)N[C@@H](CCCNC(=N)N)C(N)=O)NC(=O)[C@H](C(C)C)NC(=O)[C@@H]2CCCN2C(=O)[C@H](CC(=O)O)NC(=O)[C@H](Cc2cc(F)c(F)c(F)c2)NC(=O)[C@H](CO)NC1=O	193 nM	18 min
CCCC[C@@H]1NC(=O)[C@H]([C@@H](C)CC)NC(=O)[C@H](Cc2ccc(O)cc2)NC(=O)[C@H](CC(C)C)NC(=O)[C@@H]2CCCN2C(=O)[C@@H](NC(=O)[C@H](CCCNC(=N)N)NC(=O)[C@H](CCCNC(=N)N)NC(C)=O)CSSC[C@@H](C(=O)N[C@@H](CCCNC(=N)N)C(=O)N[C@@H](CCCNC(=N)N)C(N)=O)NC(=O)[C@H](C(C)C)NC(=O)[C@@H]2CCCN2C(=O)[C@H](CC(=O)O)NC(=O)[C@H](CC2CCCCC2)NC1=O (Ac-RRCPLYI[Nle][Cha]DPVCRR-NH2; disulfide 3-13)	> 11100 nM	26 min
CC(=O)N[C@@H](CCCNC(=N)N)C(=O)N[C@@H](CCCNC(=N)N)C(=O)N[C@H]1CSSC[C@@H](C(=O)N[C@@H](CCCNC(=N)N)C(=O)N[C@@H](CCCNC(=N)N)C(N)=O)NC(=O)[C@H](C(C)C)NC(=O)[C@@H]2CCCN2C(=O)[C@H](CC(=O)O)NC(=O)[C@H](Cc2ccc(O)cc2)NC(=O)[C@H](CO)NC(=O)[C@H](CC2CCCC2)NC(=O)[C@H](Cc2ccc(O)cc2)NC(=O)[C@H](CC(C)C)NC(=O)[C@@H]2CCCN2C1=O (Ac-RRCPLY[Ala(cPent)]SYDPVCRR-NH2; disulfide 3-13)	> 11100 nM	23 min
CC[C@H](C)[C@@H]1NC(=O)[C@H](Cc2ccc(O)cc2)NC(=O)[C@H](CC(C)C)NC(=O)[C@@H]2CCCN2C(=O)[C@@H](NC(=O)[C@H](CCCNC(=N)N)NC(=O)[C@H](CCCNC(=N)N)NC(C)=O)CSSC[C@@H](C(=O)N[C@@H](CCCNC(=N)N)C(=O)N[C@@H](CCCNC(=N)N)C(N)=O)NC(=O)[C@H](C(C)C)NC(=O)[C@@H]2CCCN2C(=O)[C@H](CC(=O)O)NC(=O)[C@H](Cc2ccc(O)cc2)NC(=O)[C@H](CO)NC1=O (Ac-RRCPLYISYDPVCRR-NH2; disulfide 3-13)	54 nM	23 min
CC[C@H](C)[C@@H]1NC(=O)[C@H](Cc2ccc(-c3ccccc3)cc2)NC(=O)[C@H](CC(C)C)NC(=O)[C@@H]2CCCN2C(=O)[C@@H](NC(=O)[C@H](CCCNC(=N)N)NC(=O)[C@H](CCCNC(=N)N)NC(C)=O)CSSC[C@@H](C(=O)N[C@@H](CCCNC(=N)N)C(=O)N[C@@H](CCCNC(=N)N)C(N)=O)NC(=O)[C@H](C(C)C)NC(=O)[C@@H]2CCCN2C(=O)[C@H](CC(=O)O)NC(=O)[C@H](Cc2ccc(O)cc2)NC(=O)[C@H](CO)NC1=O (Ac-RRCPL[Bip]ISYDPVCRR-NH2; disulfide 3-13)	7 nM	55 min
